ChEMBL document CHEMBL1154922, “Rapid P1 SAR of brain penetrant tertiary carbinamine derived BACE inhibitors” (Bioorg Med Chem Lett, 2010)
Activity calls are given as the source filed them. No cut-off for these calls is given here.

Legend:
[1] = biological target: Beta-secretase 1 (Homo sapiens) (UniProt P56817); assay: Inhibition of BACE1 at pH 6.5
Method in brief: (§1)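 Enzymatic BACE-1 inhibition assay run at the pH given in each line. Potency is reported as the inflection point (IP), in nM.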

[2] = biological target: Beta-secretase 1 (Homo sapiens) (UniProt P56817); assay: Inhibition of BACE1-mediated production of secreted beta-secretase amino terminal fragment
Method in brief: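 Cell-based sAPP_NF assay: cells express APP carrying the NF mutation, and secreted sAPP is the read-out. IC50 is given as mean ± deviation.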

[3] = biological target: ATP-dependent translocase ABCB1 (Homo sapiens, UniProt P08183); assay: Inhibition of human P-glycoprotein assessed as PGP ratio
Sequence of ATP-dependent translocase ABCB1 (P08183 whole entry): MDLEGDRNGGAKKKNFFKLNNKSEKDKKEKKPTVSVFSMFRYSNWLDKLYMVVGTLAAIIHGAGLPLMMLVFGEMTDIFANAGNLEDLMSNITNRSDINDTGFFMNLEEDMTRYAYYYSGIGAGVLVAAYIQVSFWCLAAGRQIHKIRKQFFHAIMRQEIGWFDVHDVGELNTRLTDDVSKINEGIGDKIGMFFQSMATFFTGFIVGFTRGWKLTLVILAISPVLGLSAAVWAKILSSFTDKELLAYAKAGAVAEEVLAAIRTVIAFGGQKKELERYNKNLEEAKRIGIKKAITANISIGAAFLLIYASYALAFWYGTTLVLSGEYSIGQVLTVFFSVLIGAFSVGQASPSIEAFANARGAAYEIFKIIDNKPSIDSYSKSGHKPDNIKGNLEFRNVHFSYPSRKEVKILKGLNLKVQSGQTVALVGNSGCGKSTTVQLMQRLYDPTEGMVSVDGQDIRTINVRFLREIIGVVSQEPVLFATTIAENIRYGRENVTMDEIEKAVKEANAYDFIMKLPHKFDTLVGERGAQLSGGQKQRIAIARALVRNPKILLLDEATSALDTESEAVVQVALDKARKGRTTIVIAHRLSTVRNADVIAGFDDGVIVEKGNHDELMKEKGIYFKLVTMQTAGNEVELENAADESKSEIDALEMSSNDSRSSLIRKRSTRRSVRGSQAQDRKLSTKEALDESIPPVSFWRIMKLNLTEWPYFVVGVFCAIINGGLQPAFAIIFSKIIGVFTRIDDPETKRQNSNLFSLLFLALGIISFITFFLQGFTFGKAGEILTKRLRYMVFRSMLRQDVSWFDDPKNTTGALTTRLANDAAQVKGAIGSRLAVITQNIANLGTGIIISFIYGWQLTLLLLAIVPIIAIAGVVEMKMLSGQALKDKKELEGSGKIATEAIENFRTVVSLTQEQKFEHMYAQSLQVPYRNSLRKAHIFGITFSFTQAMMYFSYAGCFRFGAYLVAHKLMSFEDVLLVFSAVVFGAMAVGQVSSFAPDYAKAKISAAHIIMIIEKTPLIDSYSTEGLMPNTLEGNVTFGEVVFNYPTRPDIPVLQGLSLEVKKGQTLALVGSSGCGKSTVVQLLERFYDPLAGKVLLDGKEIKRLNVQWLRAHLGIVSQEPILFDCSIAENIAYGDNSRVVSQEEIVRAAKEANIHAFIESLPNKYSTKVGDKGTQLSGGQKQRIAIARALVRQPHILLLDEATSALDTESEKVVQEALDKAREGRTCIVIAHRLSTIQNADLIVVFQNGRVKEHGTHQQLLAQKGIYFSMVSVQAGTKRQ

[4] = organism: Mus musculus; assay: Inhibition of mouse P-glycoprotein assessed as PGP ratio
[5] = Plasma concentration in Rhesus monkey at 15 mg/kg, po co-administered with CYP inhibitor ritonavir 10 mg/kg, po after 4 hrs; assay type: ADME, organism-based, Macaca mulatta
Method in brief: (§2)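 In a satellite PK experiment, rhesus monkeys (n = 3) received the test article at the stated dose together with 10 mpk ritonavir. Plasma levels (µM) were measured at 4 h and 24 h and averaged with standard deviations. Values below the limit of quantitation are marked BLQ.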

[6] = Plasma concentration in Rhesus monkey at 15 mg/kg, po co-administered with CYP inhibitor ritonavir 10 mg/kg, po after 24 hrs; assay type: ADME, organism-based, Macaca mulatta; method in brief: as §2
[7] = Plasma concentration in Rhesus monkey at 5 mg/kg, po co-administered with CYP inhibitor ritonavir 10 mg/kg, po after 4 hrs; assay type: ADME, organism-based, Macaca mulatta; method in brief: as §2
[8] = test system: Rhesus monkey; assay: Plasma concentration in Rhesus monkey at 5 mg/kg, po co-administered with CYP inhibitor ritonavir 10 mg/kg, po after 24 hrs; assay type: ADME, organism-based, Macaca mulatta; conditions: in vivo, BLD = below limit of detection; method in brief: as §2
[9] = test system: Rhesus monkey; assay: Reduction in CSF amyloid beta40 level in cisterna magna ported Rhesus monkey at 5 mg/kg, po co-administered with CYP inhibitor ritonavir 10 mg/kg, po measured after 4 hrs by sandwich ELISA; assay type: functional, organism-based; conditions: Macaca mulatta
[10] = test system: Rhesus monkey; assay: Reduction in CSF amyloid beta42 level in cisterna magna ported Rhesus monkey at 15 mg/kg, po co-administered with CYP inhibitor ritonavir 10 mg/kg, po measured after 4 hrs by sandwich ELISA; assay type: functional, organism-based; conditions: Macaca mulatta
[11] = test system: Rhesus monkey; assay: Reduction in CSF soluble APPbeta level in cisterna magna ported Rhesus monkey at 15 mg/kg, po co-administered with CYP inhibitor ritonavir 10 mg/kg, po measured after 4 hrs by sandwich ELISA; assay type: functional, organism-based; conditions: Macaca mulatta
[12] = biological target: Beta-secretase 1 (Homo sapiens) (UniProt P56817); assay: Inhibition of BACE1 at pH 4.5; method in brief: as §1
[13] = Partition coefficient, log P of the compound; assay type: physicochemical; conditions: octanol/water
[14] = test system: Rhesus monkey; assay: Reduction in CSF amyloid beta40 level in cisterna magna ported Rhesus monkey at 15 mg/kg, po co-administered with CYP inhibitor ritonavir 10 mg/kg, po measured after 4 hrs by sandwich ELISA; assay type: functional, organism-based; conditions: Macaca mulatta
[15] = test system: Rhesus monkey; assay: Reduction in CSF amyloid beta40 level in cisterna magna ported Rhesus monkey at 15 mg/kg, po co-administered with CYP inhibitor ritonavir 10 mg/kg, po measured after 24 hrs by sandwich ELISA; assay type: functional, organism-based; conditions: Macaca mulatta
[16] = Ratio of drug level in brain to plasma in transgenic mouse at 30 mg/kg, ip; conditions: brain and plasma
[17] = test system: Rhesus monkey; assay: Reduction in CSF amyloid beta42 level in cisterna magna ported Rhesus monkey at 15 mg/kg, po co-administered with CYP inhibitor ritonavir 10 mg/kg, po measured after 4 hrs by sandwich ELISA; conditions: Macaca mulatta
[18] = test system: Rhesus monkey; assay: Reduction in CSF soluble APPbeta level in cisterna magna ported Rhesus monkey at 15 mg/kg, po co-administered with CYP inhibitor ritonavir 10 mg/kg, po measured after 4 hrs by sandwich ELISA; conditions: Macaca mulatta

Sequence of Beta-secretase 1 (Homo sapiens) (P56817 whole entry, the tested form may be a part): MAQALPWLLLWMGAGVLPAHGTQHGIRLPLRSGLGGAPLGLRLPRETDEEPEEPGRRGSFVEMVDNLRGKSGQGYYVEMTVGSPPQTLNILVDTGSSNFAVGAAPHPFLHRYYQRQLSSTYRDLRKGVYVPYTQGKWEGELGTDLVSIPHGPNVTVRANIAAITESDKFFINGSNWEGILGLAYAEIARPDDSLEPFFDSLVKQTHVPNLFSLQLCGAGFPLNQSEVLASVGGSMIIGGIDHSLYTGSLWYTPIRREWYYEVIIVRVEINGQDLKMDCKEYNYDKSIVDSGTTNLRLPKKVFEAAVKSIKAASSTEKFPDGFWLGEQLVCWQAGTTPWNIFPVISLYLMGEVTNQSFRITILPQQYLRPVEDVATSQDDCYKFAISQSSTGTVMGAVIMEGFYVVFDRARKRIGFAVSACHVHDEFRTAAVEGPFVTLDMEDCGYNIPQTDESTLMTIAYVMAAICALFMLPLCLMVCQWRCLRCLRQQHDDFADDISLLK

Structure (SMILES)	IP [1]	IP [2]	other results
COCCN(C[C@H]1C[C@@H]1C)c1cc(-c2nnc([C@](C)(N)Cc3ccccc3OC)o2)c(Cl)c(N(C)S(C)(=O)=O)n1	3500 nM		
COCCN(C[C@H]1C[C@@H]1C)c1cc(-c2nnc([C@](C)(N)Cc3ccoc3)o2)c(Cl)c(N(C)S(C)(=O)=O)n1	142 nM	1930 nM	
COCCN(C[C@H]1C[C@@H]1C)c1cc(-c2nnc([C@](C)(N)Cc3ccccc3F)o2)c(Cl)c(N(C)S(C)(=O)=O)n1	15 nM	195 nM	
COCCN(C[C@H]1C[C@@H]1C)c1cc(-c2nnc([C@](C)(N)Cc3ncco3)o2)c(Cl)c(N(C)S(C)(=O)=O)n1	49000 nM		
COCCN(C[C@H]1C[C@@H]1C)c1cc(-c2nnc([C@](C)(N)Cc3ccc(Cl)cc3)o2)c(Cl)c(N(C)S(C)(=O)=O)n1	4 nM	320 nM	
COCCN(C[C@H]1C[C@@H]1C)c1cc(-c2nnc([C@](C)(N)Cc3ccc(F)cc3)o2)c(Cl)c(N(C)S(C)(=O)=O)n1	2 nM	15 nM	Ratio [3]: 1.1; Ratio [4]: 1.9; concentration at 4 h [5]: 2340 nM; concentration at 24 h [6]: 30 nM; concentration at 4 h [7]: 1310 nM; Cp [8]: BLD; Activity [9]: Active; Activity [10]: Active; Activity [11]: Active
COCCN(C[C@H]1C[C@@H]1C)c1cc(-c2nnc([C@](C)(N)Cc3ccccc3Cl)o2)c(Cl)c(N(C)S(C)(=O)=O)n1	340 nM	> 6700 nM	
COCCN(C[C@H]1C[C@@H]1C)c1cc(-c2nnc([C@](C)(N)Cc3ccc4c(c3)OCO4)o2)c(Cl)c(N(C)S(C)(=O)=O)n1	119 nM	1100 nM	
COCCN(C[C@H]1C[C@@H]1C)c1cc(-c2nnc([C@](C)(N)Cc3ccco3)o2)c(Cl)c(N(C)S(C)(=O)=O)n1	375 nM	3190 nM	
COCCN(C[C@H]1C[C@@H]1C)c1cc(-c2nnc([C@](C)(N)Cc3ccnc(OC)c3)o2)c(Cl)c(N(C)S(C)(=O)=O)n1	9900 nM		
COCCN(C[C@H]1C[C@@H]1C)c1cc(-c2nnc([C@](C)(N)Cc3cccc(Cl)c3)o2)c(Cl)c(N(C)S(C)(=O)=O)n1	65 nM	4320 nM	
CCCC[C@@](C)(N)c1nnc(-c2cc(N(CCOC)C[C@H]3C[C@@H]3C)nc(N(C)S(C)(=O)=O)c2Cl)o1	1300 nM	> 2200 nM	
COCCN(C[C@H]1C[C@@H]1C)c1cc(-c2nnc([C@](C)(N)Cc3cc(Br)c(F)cc3Br)o2)c(Cl)c(N(C)S(C)(=O)=O)n1	29000 nM		
COCCN(C[C@H]1C[C@@H]1C)c1cc(-c2nnc([C@](C)(N)Cc3ccccc3)o2)c(Cl)c(N(C)S(C)(=O)=O)n1	5 nM	46 nM	IP [12]: 0.4 nM; Ratio [3]: 1.9; Ratio [4]: 2.3; logP [13]: > 3.2; concentration at 4 h [5]: 3360 nM; concentration at 24 h [6]: 100 nM; Activity [14]: Active; Activity [15]: Active; Kp [16]: 9; Activity [17]: Active; Activity [18]: Active
COCCN(C[C@H]1C[C@@H]1C)c1cc(-c2nnc([C@](C)(N)Cc3ccc(OC)cc3)o2)c(Cl)c(N(C)S(C)(=O)=O)n1	180 nM	4300 nM	
COCCN(C[C@H]1C[C@@H]1C)c1cc(-c2nnc([C@](C)(N)Cc3cccc(F)c3)o2)c(Cl)c(N(C)S(C)(=O)=O)n1	17 nM	304 nM	
COCCN(C[C@H]1C[C@@H]1C)c1cc(-c2nnc([C@](C)(N)Cc3ccc(OC)nc3)o2)c(Cl)c(N(C)S(C)(=O)=O)n1	1400 nM		
COCCN(C[C@H]1C[C@@H]1C)c1cc(-c2nnc([C@](C)(N)Cc3ccc(Br)cc3Br)o2)c(Cl)c(N(C)S(C)(=O)=O)n1	> 600000 nM		
COCCN(C[C@H]1C[C@@H]1C)c1cc(-c2nnc([C@](C)(N)Cc3cccc(OC)c3)o2)c(Cl)c(N(C)S(C)(=O)=O)n1	1500 nM		
